Laboratory results from ChEMBL document CHEMBL1255265, “Linezolid and tiamulin cross-resistance in Staphylococcus aureus mediated by point mutations in the peptidyl transferase center” (2008).
≈ marks a conversion by molar mass, not a printed value.

How the values were obtained:
[1] = system: Escherichia coli; assay: Antimicrobial activity wild type Escherichia coli SQ110 by agar dilution method; type: functional
[2] = system: Escherichia coli; assay: Antimicrobial activity wild type Escherichia coli SQ110 by agar dilution method in presence of 16 ug/ml polymyxin B nonapeptide; type: functional
Method in brief: (§1)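 MIC by agar dilution following BSAC guidelines in Mueller-Hinton medium. For E. coli, the medium was supplemented with 16 μg/ml polymyxin B nonapeptide to permeabilize the gram-negative envelope.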

[3] = system: Escherichia coli; assay: Antimicrobial activity against Escherichia coli KM55-68 harboring G2576U mutation in 23S rRNA by agar dilution method in presence of 16 ug/ml polymyxin B nonapeptide; type: functional; method in brief: as §1
[4] = system: Escherichia coli; assay: Antimicrobial activity against Escherichia coli KM74 harboring U2500A mutation in 23S rRNA by agar dilution method in presence of 16 ug/ml polymyxin B nonapeptide; type: functional; method in brief: as §1
[5] = system: Escherichia coli; assay: Antimicrobial activity against Escherichia coli KM75-84 harboring Gly153Arg mutation in rplC gene by agar dilution method in presence of 16 ug/ml polymyxin B nonapeptide; type: functional; method in brief: as §1
[6] = system: Escherichia coli; assay: Antimicrobial activity against Escherichia coli KM85-86 harboring Lys157Gln mutation in rplC gene by agar dilution method in presence of 16 ug/ml polymyxin B nonapeptide; type: functional; method in brief: as §1
[7] = system: Escherichia coli; assay: Antimicrobial activity against Escherichia coli KM87-88 harboring Arg141Ser mutation in rplC gene by agar dilution method in presence of 16 ug/ml polymyxin B nonapeptide; type: functional; method in brief: as §1
[8] = system: Escherichia coli; assay: Antimicrobial activity against Escherichia coli KM89-94 harboring G2576U mutation in 23S rRNA by agar dilution method in presence of 16 ug/ml polymyxin B nonapeptide; type: functional; method in brief: as §1
[9] = system: Staphylococcus aureus; assay: Antimicrobial activity against Staphylococcus aureus KM187+198 harboring G2576U mutation in 23S rRNA by agar dilution method; type: functional
Method in brief: (§2)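 S. aureus MICs were determined by agar dilution per BSAC guidelines in Mueller-Hinton medium, without supplement.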

[10] = system: Staphylococcus aureus; assay: Antimicrobial activity against Staphylococcus aureus NRS119 clinical isolate harboring G2576U mutation in 23S rRNA by agar dilution method; type: functional; method in brief: as §2
[11] = system: Staphylococcus aureus; assay: Antimicrobial activity against Staphylococcus aureus NRS120 clinical isolate harboring G2576U mutation in 23S rRNA by agar dilution method; type: functional; method in brief: as §2
[12] = system: Staphylococcus aureus; assay: Antimicrobial activity against Staphylococcus aureus NRS121 clinical isolate harboring G2576U mutation in 23S rRNA by agar dilution method; type: functional; method in brief: as §2
[13] = system: Escherichia coli; assay: Antimicrobial activity against Escherichia coli KM69-73 harboring G2447U mutation in 23S rRNA by agar dilution method in presence of 16 ug/ml polymyxin B nonapeptide
[14] = system: Escherichia coli; assay: Antimicrobial activity against tiamulin resistant Escherichia coli SQ110 by agar dilution method; type: functional
[15] = system: Staphylococcus aureus; assay: Antimicrobial activity against wild type Staphylococcus aureus RN4220 measured after 2 days of subculturing by agar dilution method; type: functional; conditions: RN4220, 48 h
Method in brief: (§3)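 Resistant mutants were selected by serial subculture in Mueller-Hinton medium containing antibiotic, and time to emergence of resistance was recorded. MICs were determined by agar dilution per BSAC guidelines.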

[16] = system: Staphylococcus aureus; assay: Antimicrobial activity against mutS-expressing Staphylococcus aureus RN4220 measured after 1 day of subculturing by agar dilution method; type: functional; conditions: RN4220, 24 h; method in brief: as §3
[17] = system: Staphylococcus aureus; assay: Antimicrobial activity against tiamulin resistant Staphylococcus aureus 8325-4 after 1 day of subculturing by agar dilution method; type: functional; conditions: 8325-4, 24 h; method in brief: as §3
[18] = system: Staphylococcus aureus; assay: Antimicrobial activity against Staphylococcus aureus KM164-165 harboring Gly155Arg mutation in rplC gene by agar dilution method; type: functional; method in brief: as §2
[19] = system: Staphylococcus aureus; assay: Antimicrobial activity against Staphylococcus aureus KM166-167 harboring Ser158Leu mutation in rplC gene by agar dilution method; type: functional; method in brief: as §2
[20] = system: Staphylococcus aureus; assay: Antimicrobial activity against Staphylococcus aureus RN4220 by agar dilution method; type: functional; method in brief: as §2
[21] = system: Staphylococcus aureus; assay: Antimicrobial activity against Staphylococcus aureus KM168 harboring Arg149Ser mutation in rplC gene by agar dilution method; type: functional; method in brief: as §2

Compound `CC(=O)NC[C@H]1CN(c2ccc(N3CCOCC3)c(F)c2)C(=O)O1` [LINEZOLID] has an MIC [1] of 256 µg/mL (≈ 759 µM), an MIC [2] of 16 µg/mL and an MIC [3] of 64 µg/mL. It also gave an MIC [4] of 64 µg/mL, an MIC [5] of 16 µg/mL and an MIC [6] of 16 µg/mL. For the same compound, the MIC [7] was 16 µg/mL, the MIC [8] was 64 µg/mL and the MIC [9] was 64 µg/mL (≈ 190 µM). It also gave an MIC [10] of 64 µg/mL (≈ 190 µM), an MIC [11] of 64 µg/mL (≈ 190 µM) and an MIC [12] of 64 µg/mL (≈ 190 µM). It also gave an MIC [13] of 64 µg/mL.

In the case of `C=C[C@]1(C)C[C@@H](OC(=O)CSCCN(CC)CC)[C@]2(C)[C@H](C)CC[C@]3(CCC(=O)[C@H]32)[C@@H](C)[C@@H]1O` [TIAMULIN], the MIC [14] was 128 µg/mL (≈ 259 µM), the MIC [15] was 1 µg/mL (≈ 2.03 µM) and the MIC [16] was 2 µg/mL (≈ 4.05 µM). For the same compound, the MIC [17] was 1 µg/mL (≈ 2.03 µM), the MIC [2] was 8 µg/mL and the MIC [3] was 64 µg/mL. The MIC [4] was 64 µg/mL, the MIC [5] was 32 µg/mL and the MIC [6] was 32 µg/mL. It also gave an MIC [7] of 64 µg/mL, an MIC [8] of 64 µg/mL and an MIC [18] of 8 µg/mL (≈ 16.2 µM). For the same compound, the MIC [19] was 16 µg/mL (≈ 32.4 µM), the MIC [20] was 1 µg/mL (≈ 2.03 µM) and the MIC [21] was 8 µg/mL (≈ 16.2 µM). The MIC [9] was 16 µg/mL (≈ 32.4 µM), the MIC [10] was 32 µg/mL (≈ 64.8 µM) and the MIC [11] was 32 µg/mL (≈ 64.8 µM). It also gave an MIC [12] of 32 µg/mL (≈ 64.8 µM) and an MIC [13] of 64 µg/mL.
